In PubChem BioAssay:
Unmarked numbers belong to inactive results. Records with an inconclusive call do not appear. The source made the active and inactive calls.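 How the source made its calls, unless noted: active means viability increase at or above a cutoff of the median across tested compounds plus 3 SD (cut at about 8.5% in these data, passing the limit was not always enough); inconclusive means some gains above the cutoff, reason not given; inactive means the rest.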

What was measured:
[1] = S. cerevisiae growth inhibition in permissive medium (OD615), pilot counter-assay for S. cerevisiae lifespan shortening project, permissive growth control (AID 705;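 active means growth inhibition above 25% in both replicates, a cutoff set 3 SD above the mean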); conditions: OD615, 24 h, at 10 µM, active compounds read high
Procedure, shortened: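 Material: engineered DeaD yeast; compound dosing: one dose 10 µM, DMSO 0.25% final; measure: yeast growth inhibition indicated by reduced 24 h OD615; detection: OD615 turbidity read; incubation: cells pre-grown 4 h, then 24 h compound exposure, 30 °C humidified; medium: permissive synthetic complete medium with raffinose and galactose carbon sources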

[2] = S. cerevisiae growth inhibition in restrictive medium, OD615, pilot screen, restrictive growth control, yeast lifespan reduction project (AID 706;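 active means growth inhibition above a set limit, 3 SD over mean compound inhibition, in both replicates, cut at about 43% in these data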;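 further: modified DeaD lifespan yeast strain shifted to restrictive glucose medium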); conditions: OD615, 48 h, at 10 µM, active compounds read high
Procedure, shortened: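 material = engineered S. cerevisiae DeaD strain | medium = glucose-based CSMM-D restrictive medium | times = 4 h pre-incubation, 48 h exposure at 30 °C | technique = OD615 absorbance reading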

[3] = doxorubicin toxicity protection in MRP-1 cells – H69AR cells, CellTiter-Glo, duplicate, MRP-1 activator project, pilot screen (AID 807); conditions: H69AR viability with doxorubicin, CellTiter-Glo luminescence; at 10 µM; active compounds read high;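 further: compound pretreatment 18-22 h then 72 h combined with doxorubicin; 0% = doxorubicin alone and 100% = vehicle without doxorubicin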
[4] = viability of HCT116 without oncogenic beta-catenin – human colon tumor cells, pilot screen (AID 823;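 active means cell viability at or below a set limit in both duplicate runs, the limit being the all-compound median minus 4 SD, cut at about 23% in these data, passing the limit was not always enough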;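 further: 0% = wells killed by 20 µM Hyamine and 100% = untreated DMSO cell wells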); conditions: HCT116 beta-catenin knockout viability, CellTiter-Glo, 60 h; at 10 µM; active compounds read low
[5] = viability of PTEN-null HCT116 cells – cell-based, HCT116 clonal line, CellTiter-Glo, pilot screen (AID 824;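 active means viability at or below 27.92% in each of two runs, the all-compound median minus 4 SD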;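 further: 0% = 20 µM Hyamine control and 100% = vehicle cell control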); conditions: HCT116 PTEN-deleted viability, 60 h, at 10 µM, active compounds read low
[6] = RAM pathway blockade in budding yeast – dse1pr::URA3 reporter, 5-FOA selection, pilot screen (AID 869;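 active means inhibition over a set limit, the all-compound mean plus 3 SD, in both replicate runs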;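 further: 0% = DMSO wells with no growth and 100% = 10 µM 1-NA-PP1 with full growth; RAM network block rescues cells from 5-FOA so hits raise OD615 growth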); conditions: S. cerevisiae dse1pr::URA3 5-FOA growth, OD615, 2 d; at 10 µM; active compounds read high; strain carries analog-sensitive mutant Cbk1 kinase
[7] = RAM signaling pathway blockade in yeast – S. cerevisiae, Pdr1DBD-CYC8 efflux-inhibited sensitized strain, primary screen (AID 1298;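 active means RAM network inhibition above 8.4% in each of two replicates, 3 SD over the compound average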;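 further: 0% = DMSO untreated cells without growth and 100% = 10 µM 1-NA-PP1 full growth; higher means more yeast growth rescued from 5-FOA killing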); conditions: S. cerevisiae cbk1-as DSE1-URA3 strain, 5-FOA growth OD615, 2 d; at 50 µM; active compounds read high

Structure (SMILES) | growth inhibition [1] [%] | growth inhibition [2] [%] | viability increase [3] [%] | viability [4] | viability [5] | inhibition [6] [%] | RAM network inhibition [7] [%]
COC(=O)c1c(C)oc2ccc(OC(=O)c3cccs3)cc12 | 4.65 | -15 | 1.81 | 96.3% | 99.5% | 0.81 | 0.1
CCC(C)NC(=O)c1c(-c2cc(Cl)c(OC)c(Cl)c2)noc1C (stereo not drawn) | -15 | -11.9 | 0.42 | 96.7% | 93% | 0.895 | 5.69
CCC(=O)N1CCc2cc(Br)cc(S(=O)(=O)NCCN3CCOCC3)c21 | -4.99 | -8.08 | 0.03 | 101% | 98.4% | 1.71 | 1.49
COC(=O)c1ccc(NC(=O)CNC(=O)C2CCCCC2)cc1 | -0.115 | -0.73 | -0.57 | 98.4% | 88.1% | 0.625 | 1.94
CCS(=O)(=O)N1CCN(Cc2nc3ccccc3c(=O)[nH]2)CC1 | -12.6 | -14.4 | 0.44 | 97.5% | 91.8% | 1.33 | 6.05
COc1ccc(S(=O)(=O)Cc2ccc(C(=O)N3CCC(C(N)=O)CC3)o2)cc1 | -3.35 | 0.07 | -0.31 | 76% | 93.5% | 2.22 | 4.37
COCCn1c(SCC(=O)NCC2CCCO2)nc2c(c1=O)SC(C)C2 (stereo not drawn) | -7.14 | -0.265 | -0.65 | 110% | 109% | 1.19 | 3.08
CCCCC(CC)C(=O)NCCc1ccc(S(N)(=O)=O)cc1 (stereo not drawn) | -2.48 | -4.13 | -0.52 | 93.2% | 97.9% | 1 | -0.82
COC(=O)c1cn(NC(=O)c2ccc3c(c2)OCO3)c(=O)c2ccccc12 | -4.02 | -1.45 | -2.75 | 96.3% | 97.3% | 1.44 | 6.69
Cn1c(Cn2c(=O)sc3ccccc32)nnc1SCC(=O)N1CCCc2ccccc21 | -4.97 | 0.455 | -3.71 | 96.5% | 95.1% | 1.82 | 6.16
C(#Cc1ccc(C#CCN2CCOCC2)cc1)CN1CCOCC1 | -17.1 | -9.67 | -0.83 | 85.8% | 87.2% | 1.15 | 3.18
CCN1c2ccccc2NC2N=C(OC)C(c3ccccc3)C21 (stereo not drawn) | -38.2 | 7.12 | -8.25 | 3.31% (active) | 2.97% (active) | 2.47 | 3.8
CCOc1ccc(-c2cc(NC(=O)Cn3ncc4c3-c3ccccc3OC4)on2)cc1OCC | -7.96 | -3.25 | 1.4 | 98.8% | 91.2% | 1.22 | -0.17
CCOC(=O)N1CCc2c(sc(NC(C)=O)c2C(N)=O)C1 | -5.06 | -16.1 | -1.9 | 103% | 99.3% | 1.6 | 0.58
COc1ccc(CNC(=O)CCCNS(=O)(=O)c2cccc3nonc23)cc1 | 1.99 | -22.1 | -2.08 | 92.3% | 96.7% | 1.31 | 7.37
CC(=O)c1ccc(-n2nncc2C(C)(C)C)cc1 | -3.02 | -2.67 | -0.85 | 98.6% | 99.5% | 1.47 | 0.78
CC1(C)CC(=O)C2=C(C1)Nc1ccccc1NC2c1cccnc1 (stereo not drawn) | 7.14 | 1.02 | -3.43 | 96.1% | 93.6% | -0.195 | 0.21
CC1CCCN(C(C(=O)Nc2ccc3c(c2)OCO3)c2ccccc2)C1 (stereo not drawn) | -8.14 | 5.27 | -3.45 | 79.6% | 79.4% | 1.85 | 1.67
COc1ccc(C2C/C(=N\O)C(C)(C)O2)cc1 (stereo not drawn) | -16.5 | -4.77 | -0.83 | 97.1% | 93.7% | 1.06 | 3.9
CCCOc1ccc(N2C(=O)CC(N3CCN(c4ccccc4F)CC3)C2=O)cc1 (stereo not drawn) | -0.95 | -3.87 | 1.4 | 94.7% | 96.4% | 0.125 | 7.05
CCCOc1ccc(C(=O)NCCC(=O)NCCCC(=O)OCC)cc1 | -14.6 | -20.7 | 0.2 | 91.8% | 104% | 1.34 | 0.47
COc1ccc(C(c2sc3nc(C)nn3c2O)N2CCC(O)CC2)cc1OC (stereo not drawn) | 4.24 | 0.32 | -0.06 | 106% | 100% | 1.38 | 5.56
COc1ccc(N2C(=O)c3ccccc3NC23CCCCC3)cc1 | -13.4 | -9.03 | -1.34 | 94.8% | 91.5% | 0.47 | 1.91
COc1cc2[nH]c(=O)n(CCCCCC(=O)NCCCN3CCOCC3)c(=O)c2cc1OC | -9.12 | -24.8 | -1.27 | 97.8% | 89.6% | 0.585 | -0.68
